# Source: ChEMBL document CHEMBL2311487, “Total synthesis of bicyclic depsipeptides spiruchostatins C and D and investigation of their histone deacetylase inhibitory and antiproliferative activities” (Eur J Med Chem, 2013)
# How the values were obtained:
# Histone deacetylase = assay: Inhibition of class 1 HDAC (unknown origin); type: protein assay, Homo sapiens
# [1] = Selectivity index, ratio of IC50 for mouse HDAC6 to IC50 for human HDAC1
# Method in brief: (§1)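 FLAG-tagged HDAC1 or HDAC6 was expressed in cells grown 24 h in DMEM, then lysed in Tris/NaCl/EDTA/NP40 buffer. The enzyme was immunoprecipitated with anti-FLAG M2 and eluted with FLAG peptide. It was incubated with Ac-KGLGK(Ac)-MCA (2 mM stock) and 100 μM DTT at 37 °C for 30 min, then trypsin at 37 °C for 15 min. AMC fluorescence was read. IC50 is the mean±SD of ≥3 curves. The ratios are computed from these IC50s.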
# [2] = molecular target: Histone deacetylase 1 (Homo sapiens) (UniProt Q13547); assay: Ratio of FK228 IC50 to compound IC50 for human HDAC1 using Ac-KGLGK(Ac)-MCA as substrate after 30 mins by fluorescence assay; method in brief: as §1
# [3] = molecular target: Protein deacetylase HDAC6 (Mus musculus, UniProt Q9Z2V5); assay: Inhibition of mouse HDAC6 using Ac-KGLGK(Ac)-MCA as substrate after 30 mins by fluorescence assay
# PC-3 = assay: Growth inhibition of human PC3 cells by sulforhodamine B colorimetric method; type: functional
# Method in brief: (§2)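 Tested in a human cancer cell line panel. Five concentrations were used per compound, spanning either 10^-10–10^-6 M or 10^-8–10^-4 M. Growth was read by sulforhodamine B colorimetry.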
# DU-145 = assay: Growth inhibition of human DU145 cells by sulforhodamine B colorimetric method; type: functional; method in brief: as §2
# MKN-45 = assay: Growth inhibition of human MKN45 cells by sulforhodamine B colorimetric method; type: functional; method in brief: as §2
# MKN-74 = assay: Growth inhibition of human MKN74 cells by sulforhodamine B colorimetric method; type: functional; method in brief: as §2
# MKN-28 = assay: Growth inhibition of human MKN28 cells by sulforhodamine B colorimetric method; type: functional; method in brief: as §2
# MKN-7 = assay: Growth inhibition of human MKN7 cells by sulforhodamine B colorimetric method; type: functional; method in brief: as §2
# St-4 = assay: Growth inhibition of human St-4 cells by sulforhodamine B colorimetric method; type: functional; method in brief: as §2
# [4] = Growth inhibition of human MKN1 cells by sulforhodamine B colorimetric method; type: functional; conditions: MKN-1; method in brief: as §2
# [5] = Growth inhibition of human RXF631L cells by sulforhodamine B colorimetric method; type: functional; conditions: RXF 631; method in brief: as §2
# ACHN = assay: Growth inhibition of human ACHN cells by sulforhodamine B colorimetric method; type: functional; method in brief: as §2
# SK-OV-3 = assay: Growth inhibition of human SKOV3 cells by sulforhodamine B colorimetric method; type: functional; method in brief: as §2
# OVCAR-5 = assay: Growth inhibition of human OVCAR5 cells by sulforhodamine B colorimetric method; type: functional; method in brief: as §2
# OVCAR-8 = assay: Growth inhibition of human OVCAR8 cells by sulforhodamine B colorimetric method; type: functional; method in brief: as §2
# OVCAR-4 = assay: Growth inhibition of human OVCAR4 cells by sulforhodamine B colorimetric method; type: functional; method in brief: as §2
# LOX IMVI = assay: Growth inhibition of human LOXIMVI cells by sulforhodamine B colorimetric method; type: functional; method in brief: as §2
# OVCAR-3 = assay: Growth inhibition of human OVCAR3 cells by sulforhodamine B colorimetric method; type: functional; method in brief: as §2
# DMS-273 = assay: Growth inhibition of human DMS273 cells by sulforhodamine B colorimetric method; type: functional; method in brief: as §2
# DMS-114 = assay: Growth inhibition of human DMS114 cells by sulforhodamine B colorimetric method; type: functional; method in brief: as §2
# NCI-H460 = assay: Growth inhibition of human NCI-H460 cells by sulforhodamine B colorimetric method; type: functional; method in brief: as §2
# A549 = assay: Growth inhibition of human A549 cells by sulforhodamine B colorimetric method; type: functional; method in brief: as §2
# NCI-H522 = assay: Growth inhibition of human NCI-H522 cells by sulforhodamine B colorimetric method; type: functional; method in brief: as §2
# NCI-H23 = assay: Growth inhibition of human NCI-H23 cells by sulforhodamine B colorimetric method; type: functional; method in brief: as §2
# NCI-H226 = assay: Growth inhibition of human NCI-H226 cells by sulforhodamine B colorimetric method; type: functional; method in brief: as §2
# HCT-116 = assay: Growth inhibition of human HCT116 cells by sulforhodamine B colorimetric method; type: functional; method in brief: as §2
# HT-29 = assay: Growth inhibition of human HT-29 cells by sulforhodamine B colorimetric method; type: functional; method in brief: as §2
# HCT-15 = assay: Growth inhibition of human HCT15 cells by sulforhodamine B colorimetric method; type: functional; method in brief: as §2
# [6] = Growth inhibition of human HCC2998 cells by sulforhodamine B colorimetric method; type: functional; conditions: HCC 2998; method in brief: as §2
# KM12 = assay: Growth inhibition of human KM12 cells by sulforhodamine B colorimetric method; type: functional; method in brief: as §2
# SNB-78 = assay: Growth inhibition of human SNB78 cells by sulforhodamine B colorimetric method; type: functional; method in brief: as §2
# SNB-75 = assay: Growth inhibition of human SNB75 cells by sulforhodamine B colorimetric method; type: functional; method in brief: as §2
# SF-539 = assay: Growth inhibition of human SF539 cells by sulforhodamine B colorimetric method; type: functional; method in brief: as §2
# SF-295 = assay: Growth inhibition of human SF295 cells by sulforhodamine B colorimetric method; type: functional; method in brief: as §2
# U-251 = assay: Growth inhibition of human U251 cells by sulforhodamine B colorimetric method; type: functional; method in brief: as §2
# SF-268 = assay: Growth inhibition of human SF268 cells by sulforhodamine B colorimetric method; type: functional; method in brief: as §2
# MDA-MB-231 = assay: Growth inhibition of human MDA-MB-231 cells by sulforhodamine B colorimetric method; type: functional; method in brief: as §2
# MCF7 = assay: Growth inhibition of human MCF7 cells by sulforhodamine B colorimetric method; type: functional; method in brief: as §2
# [7] = Growth inhibition of human HBC5 cells by sulforhodamine B colorimetric method; type: functional; method in brief: as §2
# [8] = Growth inhibition of human BSY1 cells by sulforhodamine B colorimetric method; type: functional; conditions: BSY-1; method in brief: as §2
# [9] = Growth inhibition of human HBC4 cells by sulforhodamine B colorimetric method; type: functional; method in brief: as §2
# Chain of Histone deacetylase 1 (Homo sapiens) (Q13547 whole entry): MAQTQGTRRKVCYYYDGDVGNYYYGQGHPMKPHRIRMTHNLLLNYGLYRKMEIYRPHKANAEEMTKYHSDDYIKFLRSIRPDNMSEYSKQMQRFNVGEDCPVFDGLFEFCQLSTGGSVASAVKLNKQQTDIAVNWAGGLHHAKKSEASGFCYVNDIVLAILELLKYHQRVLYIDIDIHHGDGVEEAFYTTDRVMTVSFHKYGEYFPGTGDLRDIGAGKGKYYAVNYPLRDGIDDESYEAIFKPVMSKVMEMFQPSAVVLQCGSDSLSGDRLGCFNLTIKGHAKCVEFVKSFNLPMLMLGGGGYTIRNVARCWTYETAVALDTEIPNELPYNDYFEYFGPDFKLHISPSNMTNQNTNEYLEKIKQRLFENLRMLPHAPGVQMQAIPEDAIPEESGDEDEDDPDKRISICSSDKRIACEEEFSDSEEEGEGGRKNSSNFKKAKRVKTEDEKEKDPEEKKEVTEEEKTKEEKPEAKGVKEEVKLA
# Chain of Protein deacetylase HDAC6 (Q9Z2V5 whole entry): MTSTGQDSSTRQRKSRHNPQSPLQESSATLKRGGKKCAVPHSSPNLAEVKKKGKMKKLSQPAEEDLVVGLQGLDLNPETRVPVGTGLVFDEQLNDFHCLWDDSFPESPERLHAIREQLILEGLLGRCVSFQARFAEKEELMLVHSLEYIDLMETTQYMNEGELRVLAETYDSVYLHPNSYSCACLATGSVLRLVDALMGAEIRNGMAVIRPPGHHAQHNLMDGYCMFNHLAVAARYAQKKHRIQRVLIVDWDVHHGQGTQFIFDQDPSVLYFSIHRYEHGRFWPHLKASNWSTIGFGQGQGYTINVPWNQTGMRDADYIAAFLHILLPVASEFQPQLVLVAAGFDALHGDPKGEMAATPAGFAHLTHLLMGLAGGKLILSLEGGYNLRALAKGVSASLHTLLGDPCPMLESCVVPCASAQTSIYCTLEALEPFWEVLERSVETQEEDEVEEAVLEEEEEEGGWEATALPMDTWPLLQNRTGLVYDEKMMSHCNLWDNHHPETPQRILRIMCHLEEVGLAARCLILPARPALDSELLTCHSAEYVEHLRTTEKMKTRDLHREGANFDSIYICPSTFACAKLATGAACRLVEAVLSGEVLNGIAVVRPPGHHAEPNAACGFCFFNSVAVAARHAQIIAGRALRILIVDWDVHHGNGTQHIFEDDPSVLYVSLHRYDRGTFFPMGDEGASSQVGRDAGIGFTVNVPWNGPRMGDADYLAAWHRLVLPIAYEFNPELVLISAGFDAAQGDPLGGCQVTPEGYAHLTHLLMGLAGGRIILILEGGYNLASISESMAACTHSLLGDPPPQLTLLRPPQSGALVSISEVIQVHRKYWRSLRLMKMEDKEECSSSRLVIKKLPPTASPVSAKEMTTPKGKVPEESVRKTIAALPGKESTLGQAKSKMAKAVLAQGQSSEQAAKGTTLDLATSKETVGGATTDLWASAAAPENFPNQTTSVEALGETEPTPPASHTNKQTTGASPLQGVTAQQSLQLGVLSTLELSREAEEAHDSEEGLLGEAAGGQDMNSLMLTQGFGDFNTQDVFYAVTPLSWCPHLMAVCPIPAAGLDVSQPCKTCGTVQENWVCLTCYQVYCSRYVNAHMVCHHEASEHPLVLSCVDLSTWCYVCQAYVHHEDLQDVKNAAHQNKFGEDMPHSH
smiles,measurement,setting,value
CCC(C)[C@H]1NC(=O)[C@H]2CSSCC/C=C/[C@H](CC(=O)N[C@H](C)C(=O)N2)OC(=O)C[C@@H]1O (stereo partly drawn) [spiruchostatin B],IC50,Histone deacetylase,2.2 nM
CC(C)[C@H]1NC(=O)[C@H]2CSSCC/C=C/[C@H](CC(=O)N[C@H](C(C)C)C(=O)N2)OC(=O)C[C@@H]1O [spiruchostatin D],Ratio IC50,[1],320
same,Ratio IC50,[2],3
same,IC50,[3],240 nM
same,GI50,PC-3,8.7 nM
same,GI50,DU-145,4 nM
same,GI50,MKN-45,9.6 nM
same,GI50,MKN-74,2.9 nM
same,GI50,MKN-28,9.5 nM
same,GI50,MKN-7,5.8 nM
same,GI50,St-4,16 nM
same,GI50,[4],2 nM
same,GI50,[5],5.9 nM
same,GI50,ACHN,21 nM
same,GI50,SK-OV-3,2.3 nM
same,GI50,OVCAR-5,1.2 nM
same,GI50,OVCAR-8,2.7 nM
same,GI50,OVCAR-4,4.7 nM
same,GI50,LOX IMVI,1.8 nM
same,GI50,OVCAR-3,2.2 nM
same,GI50,DMS-273,5.1 nM
same,GI50,DMS-114,3.6 nM
same,GI50,NCI-H460,2.8 nM
same,GI50,A549,0.97 nM
same,GI50,NCI-H522,0.39 nM
same,GI50,NCI-H23,2.5 nM
same,GI50,NCI-H226,4 nM
same,GI50,HCT-116,1.3 nM
same,GI50,HT-29,2.2 nM
same,GI50,HCT-15,210 nM
same,GI50,[6],1.5 nM
same,GI50,KM12,2.6 nM
same,GI50,SNB-78,41 nM
same,GI50,SNB-75,1.9 nM
same,GI50,SF-539,0.58 nM
same,GI50,SF-295,5.1 nM
same,GI50,U-251,2.7 nM
same,GI50,SF-268,3.5 nM
same,GI50,MDA-MB-231,1.7 nM
same,GI50,MCF7,2.9 nM
same,GI50,[7],18 nM
same,GI50,[8],5.2 nM
same,GI50,[9],4.1 nM
